Consider nine compounds from ChEMBL document CHEMBL1125276 (J Med Chem, 1991).

The subject of one assay is L1210. Nature of the assay: Tested for the inhibition of L1210 cell proliferation. It is filed as functional, cell-based. Particulars: Mus musculus. In outline:
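L1210 cells were grown in RPMI 1640 with 10% FCS, 2 mM L-glutamine and 10 mM HEPES (pH 7.4). Exponential-phase cells (10^5 cells/mL) were exposed for 24 h to 5 drug concentrations in triplicate, then pulsed 3 h with 0.5 µCi/mL [3H]thymidine. Cells were harvested onto filters and counted. IC50 is 50% inhibition of incorporation versus untreated cells, given as the mean of 2–5 independent experiments.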

Assay [1] has as its system P388. Nature of the assay: Long-term survivors (LTS) for 60 days at optimal dose of 0.5 mg/kg for antitumor activity against P388 leukemia cells in 54 mice. It is filed as functional, Mus musculus.
For a further assay, the target named is Tubulin. Briefly: The compound tested for the inhibition of tubulin polymerization. It is filed as functional. In outline:
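Tubulin was partially purified from dog brain by polymerization/depolymerization cycles and used at 0.5 mg/mL. Compounds were added in DMSO (10 µL per 500 µL reaction) at 10^-6 to 10^-9 M, with DMSO-only controls. Polymerization was followed by turbidity at 350 nm. Rates from two separate experiments were plotted against concentration, and IC50 was read graphically.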

Assay [2] concerns P388. Nature of the assay: Compound was tested for T/C range at optimal dose of 0.5 mg/kg for antitumor activity against P388 leukemia cells in mice; value ranges from 160-447. It is filed as functional, Mus musculus.
The subject of assay [3] is P388. Nature of the assay: Compound was tested for T/C range at optimal dose of 0.15 mg/kg for antitumor activity against P388 leukemia cells in mice; value ranges from 168-600. Format: functional, Mus musculus.
Assay [4] deals with P388. Nature of the assay: Long-term survivors (LTS) for 60 days at optimal dose of 0.15 mg/kg for antitumor activity against P388 leukemia cells in 25 mice. Format: functional, Mus musculus.
Assay [5] concerns P388. Nature of the assay: Compound was tested for T/C range at optimal dose of 1.00 mg/kg for antitumor activity against P388 leukemia cells in mice. Format: functional, Mus musculus.
Assay [6] has as its system P388. Briefly: Long-term survivors (LTS) for 60 days at optimal dose of 1.00 mg/kg for antitumor activity against P388 leukemia cells in 6 mice. Format: functional, Mus musculus.
The test system of assay [7] is P388. Briefly: Compound was tested for T/C range at optimal dose of 5.00 mg/kg for antitumor activity against P388 leukemia cells in mice; value ranges from 149-224. Format: functional, Mus musculus.
The subject of assay [8] is P388. Briefly: Long-term survivors (LTS) for 60 days at optimal dose of 5.00 mg/kg for antitumor activity against P388 leukemia cells in 12 mice. It is filed as functional, Mus musculus.
Assay [9] has as its system P388. Nature of the assay: Compound was tested for T/C range at optimal dose of 3.0 mg/kg for antitumor activity against P388 leukemia cells in mice; value ranges from 165-181. It is filed as functional, Mus musculus.
Assay [10] deals with P388. Nature of the assay: Long-term survivors (LTS) for 60 days at optimal dose of 3.0 mg/kg for antitumor activity against P388 leukemia cells in 15 mice. It is filed as functional, Mus musculus.
For assay [11], the system named is P388. Nature of the assay: Long-term survivors (LTS) for 60 days at optimal dose of 1.00 mg/kg for antitumor activity against P388 leukemia cells in 5 mice. It is filed as functional, Mus musculus.
Assay [12] concerns P388. Briefly: Compound was tested for T/C range at optimal dose of 3.0 mg/kg for antitumor activity against P388 leukemia cells in mice; value ranges from 157-203. Format: functional, Mus musculus.
The subject of assay [13] is P388. Nature of the assay: Long-term survivors (LTS) for 60 days at optimal dose of 3.0 mg/kg for antitumor activity against P388 leukemia cells in 45 mice. It is filed as functional, Mus musculus.
In assay [14] the test system is P388. Briefly: Long-term survivors (LTS) for 60 days at optimal dose of 0.5 mg/kg for antitumor activity against P388 leukemia cells in 96 mice. Format: functional, Mus musculus.
In assay [15] the test system is P388. Nature of the assay: Compound was tested for T/C range at optimal dose of 0.5 mg/kg for antitumor activity against P388 leukemia cells in mice; value ranges from 151-480. It is filed as functional, Mus musculus.
In assay [16] the test system is P388. Nature of the assay: Compound was tested for T/C range at optimal dose of 100 mg/kg for antitumor activity against P388 leukemia cells in mice; value ranges from 150-285. It is filed as functional, Mus musculus.
In assay [17] the test system is P388. Nature of the assay: Long-term survivors (LTS) for 60 days at optimal dose of 100 mg/kg for antitumor activity against P388 leukemia cells in 54 mice. Format: functional, Mus musculus.

As for `CCOP(=O)(OCC)C(NC(=O)[C@@]1(O)[C@H](O)[C@]2(CC)C=CCN3CC[C@@]4(c5cc([C@@]6(C(=O)OC)C[C@@H]7CN(CCc8c6[nH]c6ccccc86)C[C@](O)(CC)C7)c(OC)cc5N(C)[C@@H]14)[C@@H]32)C(C)C` (mixture of isomers), the IC50 (as a rule, the midpoint of a concentration-inhibition curve) was 0.64 nM in the assay with L1210 and 300 nM on Tubulin. This compound also yielded an LTS in the assay on P388 [1] of 11. Further, the T/C (in general, the ratio of treated to control) in the assay with P388 [2] was 160%.

For `CCOP(=O)(OCC)[C@@H](NC(=O)[C@@]1(O)[C@H](O)[C@]2(CC)C=CCN3CC[C@@]4(c5cc([C@@]6(C(=O)OC)C[C@@H]7CN(CCc8c6[nH]c6ccccc86)C[C@](O)(CC)C7)c(OC)cc5N(C)[C@@H]14)[C@@H]32)C(C)C`, the IC50 with L1210 was 0.43 nM; against Tubulin, 400 nM. The T/C in the assay with P388 [3] was determined as 168%. For the same compound, the LTS with P388 [4] came out at 8.

Turning to `CCOP(=O)(OCC)[C@@H](C)NC(=O)[C@@]1(O)[C@H](O)[C@]2(CC)C=CCN3CC[C@@]4(c5cc([C@@]6(C(=O)OC)C[C@@H]7CN(CCc8c6[nH]c6ccccc86)C[C@](O)(CC)C7)c(OC)cc5N(C)[C@@H]14)[C@@H]32`, the IC50 turned out to be 37 nM in the assay with L1210 and 80 nM at Tubulin. Further, the T/C in the assay on P388 [5] came to 145%. Besides, the LTS in the assay with P388 [6] was 0.

Compound `CCOP(=O)(OCC)C(Cc1ccccc1)NC(=O)[C@@]1(O)[C@H](O)[C@]2(CC)C=CCN3CC[C@@]4(c5cc([C@@]6(C(=O)OC)C[C@@H]7CN(CCc8c6[nH]c6ccccc86)C[C@](O)(CC)C7)c(OC)cc5N(C)[C@@H]14)[C@@H]32` (mixture of isomers) came in with a T/C with P388 [7] of 149%. Besides, the LTS in the assay with P388 [8] turned out to be 0. Moreover, the IC50 with L1210 was 46 nM; against Tubulin, 70 nM.

The compound `CC[C@]1(O)C[C@H]2CN(CCc3c([nH]c4ccccc34)[C@@](C(=O)OC)(c3cc4c(cc3OC)N(C=O)[C@H]3[C@@](O)(C(=O)OC)[C@H](OC(C)=O)[C@]5(CC)C=CCN6CC[C@]43[C@@H]65)C2)C1` [VINCRISTINE] showed a T/C with P388 [9] of 165%. The LTS in the assay on P388 [10] worked out at 0. Also, the IC50 in the assay with L1210 stood at 4.85 nM; at Tubulin, 500 nM.

As to `C=CC[C@H](NC(=O)[C@@]1(O)[C@H](O)[C@]2(CC)C=CCN3CC[C@@]4(c5cc([C@@]6(C(=O)OC)C[C@@H]7CN(CCc8c6[nH]c6ccccc86)C[C@](O)(CC)C7)c(OC)cc5N(C)[C@@H]14)[C@@H]32)P(=O)(OCC)OCC`, in the assay on P388 [11], the LTS amounted to 0. In the assay on L1210, this compound showed an IC50 of 1.29 nM. For the same compound, in the assay on P388 [5], the T/C was 294%.

For the compound `CC[C@]1(O)C[C@@H]2CN(CCc3c([nH]c4ccccc34)[C@@](C(=O)OC)(c3cc4c(cc3OC)N(C)[C@H]3[C@@](O)(C(=O)OC)[C@H](OC(C)=O)[C@]5(CC)C=CCN6CC[C@]43[C@@H]65)C2)C1` [VINBLASTINE], the T/C in the assay on P388 [12] was 157%. Further, half-maximal inhibition in the assay with L1210 (IC50) was put at 3.15 nM. The compound also registered an LTS in the assay on P388 [13] of 2.

Turning to `CCOP(=O)(OCC)C(C)NC(=O)[C@@]1(O)[C@H](O)[C@]2(CC)C=CCN3CC[C@@]4(c5cc([C@@]6(C(=O)OC)C[C@@H]7CN(CCc8c6[nH]c6ccccc86)C[C@](O)(CC)C7)c(OC)cc5N(C)[C@@H]14)[C@@H]32` (mixture of isomers), in the assay on P388 [14], the LTS was found to be 7. Further, the T/C in the assay with P388 [15] came out at 151%. The 50% inhibitory concentration (IC50) amounted to 2.5 nM in the assay with L1210 and 100 nM against Tubulin.

Compound `CCOC(=O)C(Cc1c[nH]c2ccccc12)NC(=O)[C@@]1(O)[C@H](O)[C@]2(CC)C=CCN3CC[C@@]4(c5cc([C@@]6(C(=O)OC)C[C@@H]7CN(CCc8c6[nH]c6ccccc86)C[C@](O)(CC)C7)c(OC)cc5N(C)[C@@H]14)[C@@H]32` (stereo partly drawn) [VINTRYPOL] returned a T/C in the assay with P388 [16] of 150%. The compound further gave an LTS with P388 [17] of 2. This compound also returned an IC50 against Tubulin of 200 nM.
